Results gathered from unrelated publications.
Each line is one published result; the experiments were not run side by side.
Cell line: HepG2
Effect on: cell growth or viability

CCn1cc(-c2nc(C)no2)c(=O)c2cc(F)c(N3CCC(CN4CCOCC4)CC3)cc21 — EC50 (ATP luminescence; 48 h): > 40 µM
CCOC(=O)c1ccc(-n2c(-c3ccc(C)cc3)cc(-c3ccc(O)cc3)c(C#N)c2=O)cc1 — viability (MTT; 50 µM, 24 h): 25.6%
COc1cccc(NC(=O)CN2C(=O)/C(=C/c3ccco3)SC2=S)c1 — inhibition (MTT; 10 µM): 5.43%
Cc1cc(Nc2ccc(C(=O)N/N=C/c3cccs3)cc2)c2cccc(O)c2n1 — inhibition (MTT; 20 µM): 49%
COc1ccc(NC(=O)c2c(Nc3ccccc3)sc(C(=O)NN=Cc3cc(OC)c(OC)c(OC)c3)c2NC(C)=O)cc1 — viability (SRB; 0.1 µM, 48 h): 76.5%
Cc1cc(=O)oc2ccc(-c3cc(-c4cccc(Cl)c4)nc(N)n3)c(O)c12 — inhibition (MTT; 32 µg/mL, 72 h): 19%
CCOC(=O)c1ccc(-n2c(C)cc(/C=C/c3ccc(OC)cc3)c(C#N)c2=O)cc1 — viability (MTT; 100 µM, 24 h): 47.4%
COc1ccc(-c2cc(-c3ccc4oc(=O)cc(C)c4c3O)nc(N)n2)cc1 — inhibition (MTT; 8 µg/mL, 72 h): 0%
CCOC(=O)c1cn(CC)c2cc(N3CCC(Cc4ccccc4)CC3)c(F)cc2c1=O — EC50 (ATP luminescence; 48 h): > 40 µM
COc1cc2c(c(OC)c1OC)-c1ccc(OC)c(=O)cc1[C@@H](NC(C)=O)CC2 — inhibition (MTT; 10 µM): 56.4%
COc1cc2ncnc(Nc3ccc(F)c(Cl)c3)c2cc1NC(=O)N/N=C/c1cccn1CCN1CCN(C)CC1 — IC50 (MTT; 72 h): 0.22 µM
CCn1cc(-c2nc(C)no2)c(=O)c2cc(F)c(N3CCC(Cc4ccccc4)CC3)cc21 — EC50 (ATP luminescence; 48 h): > 40 µM
COc1ccc(NC(=O)c2c(Nc3ccccc3)sc(C(=O)NN=Cc3ccc(Cl)cc3)c2NC(C)=O)cc1 — viability (SRB; 100 µM, 48 h): 52.6%
COc1cccc(-c2nc3ccc(C)cc3[nH]2)c1 — IC50 (MTT; 48 h): 26.9 µM
CCOC(=O)c1ccc(NC(=O)C2=C3C(=Nc4ccccc43)NC2=O)cc1 — viability (MTT; 100 µM, 24 h): 35.6%
O=C(CN1C(=O)/C(=C/c2ccccc2O)SC1=S)Nc1ccccc1 — inhibition (MTT; 10 µM): 26.4%
CCOc1ccc(-c2nc3ccccc3n2Cc2ccccc2)cc1 — IC50 (MTT): 33.8 µM
CC(C)c1ccc(/C=C2\SC(=S)N(CC(=O)Nc3ccccc3)C2=O)cc1 — inhibition (MTT; 10 µM): 17.5%
COc1ccc(NC(=O)c2c(Nc3ccccc3)sc(C(=O)NN=Cc3ccc(Br)cc3)c2NC(C)=O)cc1 — viability (SRB; 1 µM, 48 h): 85.2%
C=CCn1c(-c2ccc(Cl)cc2)nc2ccccc21 — IC50 (MTT): 58.9 µM
Cc1cc(Nc2ccc(C(=O)N/N=C/c3cc4ccccc4[nH]3)cc2)c2cccc(O)c2n1 — inhibition (MTT; 20 µM): 54.1%
CCn1cc(-c2nc(C)no2)c(=O)c2cc(F)c(N3CCC(F)(F)CC3)cc21 — EC50 (ATP luminescence; 48 h): > 40 µM
Cc1cc(=O)oc2ccc(-c3cc(-c4ccc(Br)cc4)nc(N)n3)c(O)c12 — inhibition (MTT; 8 µg/mL, 72 h): 0%
Cc1ccc2nc(-c3ccc4c(c3)OCO4)[nH]c2c1 — IC50 (MTT; 48 h): 79 µM
O=C(N/N=C/c1cccn1CCCN1CCCC1)Nc1cc2c(Nc3ccc(F)c(Cl)c3)ncnc2cc1O[C@H]1CCOC1 — IC50 (MTT; 72 h): 0.67 µM
CCOC(=O)c1ccc(N2C(N)=C(C#N)C3(C(=O)Nc4ccccc43)C(C#N)=C2O)cc1 (centres unmarked) — viability (MTT; 50 µM, 24 h): 17.9%
COc1ccc(NC(=O)c2c(Nc3ccccc3)sc(C#N)c2NC(=O)CNc2ccc(Cl)cc2)cc1 — viability (SRB; 1 µM, 48 h): 45.3%
Cc1cc(Nc2ccc(C(=O)N/N=C/c3ccc(N(C)C)cc3)cc2)c2cccc(O)c2n1 — inhibition (MTT; 20 µM): 40.8%
CCOC(=O)c1ccc(-n2c(N)c(C#N)c(CC#N)c(C#N)c2=O)cc1 — viability (MTT; 25 µM, 24 h): 50.9%
COc1ccc(NC(=O)c2c(Nc3ccccc3)sc(C#N)c2NC(=O)CNc2ccc(O)cc2)cc1 — viability (SRB; 10 µM, 48 h): 61.6%
O=C(CN1C(=O)/C(=C/c2cccc(Cl)c2)SC1=S)Nc1ccccc1 — inhibition (MTT; 10 µM): 10%
Cc1ccc2nc(-c3ccccc3Cl)[nH]c2c1 — IC50 (MTT; 48 h): 95.6 µM
O=C(CN1C(=O)/C(=C/c2ccccc2Cl)SC1=S)Nc1ccccc1 — inhibition (MTT; 10 µM): 11%
CCOC(=O)c1ccc(-n2c(C)cc(/C=C/c3ccc(OCC)cc3)c(C#N)c2=O)cc1 — viability (MTT; 1.56 µM, 24 h): 100%
O=C(CN1C(=O)/C(=C/c2cccc([N+](=O)[O-])c2)SC1=S)Nc1ccccc1 — inhibition (MTT; 10 µM): 24.2%
Cc1cc(=O)oc2ccc(-c3cc(-c4cccs4)nc(N)n3)c(O)c12 — inhibition (MTT; 128 µg/mL, 72 h): 36%
CCCC1CCN(c2cc3c(cc2F)c(=O)c(C(=O)OCC)cn3CC)CC1 — EC50 (ATP luminescence; 48 h): > 40 µM
Clc1ccc(-c2nc3ccccc3n2Cc2ccccc2)cc1 — IC50 (MTT): 47.2 µM
CC(=O)Nc1cccc(-n2c(=O)n(C3CC3)c(=O)c3c(Nc4ccc(I)cc4F)n(C)c(=O)c(C)c32)c1 — viability (resazurin; 1.56 nM, 72 h): 96.4%
CCCC1CCN(c2cc3c(cc2F)c(=O)c(-c2nc(C)no2)cn3CC)CC1 — EC50 (ATP luminescence; 48 h): > 40 µM
Cc1ccc2nc(-c3c4ccccc4cc4ccccc34)[nH]c2c1 — IC50 (MTT; 48 h): 21.4 µM
COc1ccc(NCC(=O)Nc2c(C#N)sc(Nc3ccccc3)c2C(=O)Nc2ccc(OC)cc2)cc1 — viability (SRB; 1 µM, 48 h): 71.6%
Cc1cc(=O)oc2ccc(-c3cc(-c4ccc(Cl)cc4)nc(N)n3)c(O)c12 — inhibition (MTT; 8 µg/mL, 72 h): 39%
COc1ccc(NC(=O)c2c(Nc3ccccc3)sc(C#N)c2NC(=O)CNc2ccccc2)cc1 — viability (SRB; 0.1 µM, 48 h): 82.4%
Cc1cc(=O)oc2ccc(-c3cc(-c4ccccc4)nc(N)n3)c(O)c12 — inhibition (MTT; 128 µg/mL, 72 h): 20%
c1cncc(-c2nc3ccccc3[nH]2)c1 — IC50 (MTT; 48 h): 70.6 µM
COc1ccc(NC(=O)c2c(Nc3ccccc3)sc(C#N)c2NC(=O)CNc2ccccc2[N+](=O)[O-])cc1 — viability (SRB; 10 nM, 48 h): 92.5%
